{
  "source": "ChEMBL document CHEMBL3352207",
  "about": "“Kinase domain inhibition of leucine rich repeat kinase 2 (LRRK2) using a [1,2,4]triazolo[4,3-b]pyridazine scaffold” (Bioorg Med Chem Lett, 2014)",
  "key": {"[1]": {"test": "Ratio of AUC (0 to tlast) in brain to plasma of rat at 10 mg/kg", "assay_type": "ADME, organism-based", "set-up": "dose 10 mg/kg", "settings": "brain and plasma"}, "[2]": {"test": "Cmax in mouse at 30 mg/kg/day, po for 14 days", "assay_type": "ADME, organism-based", "set-up": "dose 30 mg/kg/day, route oral", "settings": "in vivo", "how_it_was_run": "(§1)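 Mice were dosed orally at 0, 30 and 300 mg/kg/day for 14 days, 5 males per dose group, in a PK/PD study.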"}, "[3]": {"test": "Cmax in mouse at 300 mg/kg/day, po for 14 days", "assay_type": "ADME, organism-based", "set-up": "dose 300 mg/kg/day, route oral", "settings": "in vivo", "how_it_was_run": "as §1"}, "[4]": {"test": "AUC (0 to 24 hrs) in mouse at 30 mg/kg/day, po for 14 days", "assay_type": "ADME, organism-based", "set-up": "dose 30 mg/kg/day, time < 24 hr, route oral", "settings": "plasma", "how_it_was_run": "as §1"}, "[5]": {"test": "AUC (0 to 24 hrs) in mouse at 300 mg/kg/day, po for 14 days", "assay_type": "ADME, organism-based", "set-up": "time < 24 hr, dose 300 mg/kg/day, route oral", "settings": "plasma", "how_it_was_run": "as §1"}, "[6]": {"test": "Ratio of drug level in kidney to plasma of LRRK2 G2019S transgenic mouse kidney at 30 to 300 mg/kg/day", "settings": "kidney and plasma"}},
  "data": [
    {"smiles": "COc1ccc(OC)c(Sc2ccc3nnc(-c4cnn(C)c4)n3n2)c1", "values": [
      {"measurement": "Kp", "setting": "[1]", "result": 0.14},
      {"measurement": "Cmax", "setting": "[2]", "result": 200, "unit": "ng/mL"},
      {"measurement": "Cmax", "setting": "[3]", "result": 12900, "unit": "ng/mL"},
      {"measurement": "AUC at 24 h", "setting": "[4]", "result": 350, "unit": "ng·h/mL"},
      {"measurement": "AUC at 24 h", "setting": "[5]", "result": 20900, "unit": "ng·h/mL"},
      {"measurement": "Kp", "setting": "[6]", "result": 2}
    ]}
  ]
}
